Measurements pooled from the literature.
Protocols differ between the studies behind these lines.
ALK L1196M: ALK tyrosine kinase receptor (ALK, Homo sapiens, UniProt Q9UM73, L1196M)
ALK: ALK tyrosine kinase receptor (ALK, Homo sapiens, UniProt Q9UM73)
ALK C1156Y: ALK tyrosine kinase receptor (ALK, Homo sapiens, UniProt Q9UM73, C1156Y)

With `CN(C(=O)c1ccccc1)c1cc(N(C)c2ccc3c(c2)CCc2ccc(C(=O)NCCN4CCOCC4)cc2C3=O)ccc1F` the remaining binding was 100% (ALK L1196M; cell-free assay, competition with immobilised ligand; 1 µM).
`C[C@H]1CCN(c2nccc(-c3cnn4ncccc34)n2)C1` gave a remaining binding of 82% (ALK; binding; 1 µM).
`Cc1ccc(Nc2nccc(N(C)c3ccc4c(C)n(C)nc4c3)n2)cc1S(N)(=O)=O` has an inhibition of 1% (ALK; enzyme activity, inhibitor; 0.3 µM).
For `CC(C)(O)[C@H]1CC[C@H](Nc2ccc3ncc(-c4cccc(C(F)(F)F)c4)n3n2)CC1`, the remaining activity was 57% (ALK; enzyme activity, inhibitor; 1 µM).
For `Cc1ccc(C(=O)NCc2ccsc2)cc1C#Cc1cn(C(C)C)c2ncnc(N)c12`, the activity vs control was 103% (ALK; enzyme activity, inhibitor; 1 µM).
`CCCOc1ccc(OC)c(F)c1C(=O)c1ccc(C(=O)N[C@@H]2CNC[C@H]2NC(=O)c2ccc3[nH]ncc3c2)cc1` has a remaining activity of 47% (ALK; enzyme activity, inhibitor; 10 µM).
With `CNC(=O)Nc1ccc2c(c1)[C@@]1(CC2)OC(=O)N(CC(=O)N(Cc2ccc(F)cc2)[C@@H](C)C(F)(F)F)C1=O` the remaining binding was 77% (ALK; cell-free assay, competition with immobilised ligand; 1 µM).
`Cc1cnn2ncc(-c3ccnc(N(C)C)n3)c2c1` has a remaining binding of 92% (ALK; binding; 1 µM).
The remaining binding of `C[C@H](c1ccnc(Nc2nc3ccc(-c4cc(N(C)C)ncn4)cc3[nH]2)c1)N1CCN(C(=O)CC(F)(F)F)CC1` is reported as 100% (ALK L1196M; cell-free assay, competition with immobilised ligand; 0.1 µM).
`CN(CCCC(F)(F)F)c1nccc(-c2cnn3ncccc23)n1` gave a remaining binding of 100% (ALK C1156Y; binding; 1 µM).
`O=C(NCc1ncc(C(F)(F)F)cc1Cl)c1ccc2c(c1)C1(CCS(=O)(=O)CC1)[C@@H](C1CC1)N2S(=O)(=O)c1ccc(F)cc1` has a remaining binding of 100% (ALK C1156Y; cell-free assay, competition with immobilised ligand; 1 µM).
The remaining activity of `Cc1sc(C(=O)NC2COC2)cc1-n1cc(NC(=O)Nc2c(F)cccc2Cl)cn1` is reported as 100% (ALK; enzyme activity, inhibitor; 10 µM).
With `CN([C@@H]1CCc2c(CC(=O)O)c3cc(S(C)(=O)=O)ccc3n2C1)S(=O)(=O)c1ccc(F)cc1` the remaining binding was 72% (ALK C1156Y; cell-free assay, competition with immobilised ligand; 1 µM).
`CC/C(=N\NC(=O)NCc1cccc(O)c1)c1ccc(O)c(C)c1O` has an inhibition of 3% (ALK L1196M; enzyme activity, inhibitor; 0.1 µM).
The remaining signal of `Cc1ccc(NC(=O)c2ccc(CN3CCN(C)CC3)cc2)cc1Nc1nc(-c2cccnc2)cs1` is reported as 103% (ALK; cell-free assay; 0.5 µM).
`Cc1ccc(C(=O)Nc2ccc(CN3CCN(C)CC3)c(C(F)(F)F)c2)cc1C#Cc1cnc2cccnn12` has a remaining signal of 90% (ALK C1156Y; cell-free assay; 23.5 nM).
`CN(c1nccc(-c2cnn3ncccc23)n1)C1CC1` has a remaining binding of 100% (ALK C1156Y; binding; 1 µM).
`Cc1nc(N2CC[C@@H](O)C2)ncc1-c1cc(C(F)(F)F)cc2[nH]ncc12` gave a remaining binding of 81% (ALK; cell-free assay, competition with immobilised ligand; 1 µM).
`Oc1ccc(-c2nc(-c3ccncc3)c(-c3ccc(F)cc3)[nH]2)cc1` gave a remaining signal of 104% (ALK; cell-free assay; 0.5 µM).
